M4 antag: antagonists of human muscarinic M4 receptor (CHRM4). P08173. CHO-hM4 cells, ACh EC80, Fluo-8 calcium fluorescence. inhibition, % at 3 µM. 360,000 compounds, 0.73% hits;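 active = inhibition above its plate's cutoff, the mean inhibition of sample wells plus 3 SD, cut at about 27% in these data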
Target sequence (P08173 whole entry, looked up): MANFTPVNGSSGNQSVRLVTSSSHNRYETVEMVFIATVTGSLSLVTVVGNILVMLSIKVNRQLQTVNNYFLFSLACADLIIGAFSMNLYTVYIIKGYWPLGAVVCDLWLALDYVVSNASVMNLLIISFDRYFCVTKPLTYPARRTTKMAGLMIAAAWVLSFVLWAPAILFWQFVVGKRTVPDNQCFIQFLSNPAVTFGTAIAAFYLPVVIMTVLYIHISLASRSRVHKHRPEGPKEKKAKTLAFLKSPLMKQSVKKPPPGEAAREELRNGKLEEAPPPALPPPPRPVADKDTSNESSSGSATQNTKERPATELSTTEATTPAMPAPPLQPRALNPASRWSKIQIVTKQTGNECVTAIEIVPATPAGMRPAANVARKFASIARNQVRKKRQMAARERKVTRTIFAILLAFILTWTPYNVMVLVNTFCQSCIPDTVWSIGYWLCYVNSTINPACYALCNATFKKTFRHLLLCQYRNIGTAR
M4 ag: CHRM4 agonism in calcium assay; CHO-K1 hM4/Gqi5, Fluo-8 calcium fluorescence; vehicle 0%, full acetylcholine response 100%; 360,000 compounds, 0.14% hits; P08173; activation, % at 3 µM;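 active = activation above the run mean over all test wells plus 3 SD, cut at about 32% in these data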;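 note: peak over basal fluorescence ratio per well then scaled between controls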
M4 PAM: potentiates acetylcholine response at human M4 receptor; 360,000 compounds, 0.4% hits; activation, % at 3 µM; CHO-K1 hM4/Gqi5, Fluo-8 calcium fluorescence, ACh EC20; 0% = ACh EC20, 100% = maximal ACh;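 active = activation above its plate's cutoff, the mean activation of sample wells plus 3 SD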
CHRM5 PAM: potentiates acetylcholine response at human M5 receptor; CHO-K1 hM5, Fluo-8 calcium, ACh EC20 PAM; 0% = ACh EC20, 100% = ACh EC100; AID 624038; 360,000 compounds, 0.3% hits; activation, % at 3 µM;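 active = activation above the run cutoff, the mean activation of all test compounds plus 3 SD, cut at about 18% in these data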
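Assay system – human M5 receptor in CHO-K1 cells · Read-out – % activation, ACh-normalized · Technique – Fluo-8 calcium fluorescence · Dosing – single-point, 3 µM nominal · Incubation – Fluo-8 loading 80 min at 37 °C plus 30 min room temperature · Repeats – singlicate, one well per test compound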
M5 antag: antagonists of human muscarinic M5 receptor (CHRM5); CHO-hM5 cells, Fluo-8 calcium fluorescence, ACh EC80; P08912; inhibition, % at 3 µM; 360,000 compounds, 0.59% hits;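 active = inhibition above a per-plate cutoff, the mean of that plate's test compounds plus 3 SD, cut at about 27% in these data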
CHRM5 agonist: CHRM5 agonism in calcium assay | P08912 | 360,000 compounds, 0.19% hits | CHO-K1 hM5 cells, Fluo-8 calcium fluorescence; 0% DMSO wells, 100% maximal acetylcholine response | activation, % at 3 µM;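 active = activation above the run's mean over test compounds plus 3 SD, cut at about 23% in these data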;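 note: signal is peak over basal fluorescence ratio across the kinetic read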
Hits are given with their value; – = inactive. Rows were chosen to be rich in hits. Some 1.9% of all compounds tested hit in one or more screens of this group.

SMILES	M4 antag	M4 ag	M4 PAM	CHRM5 PAM	M5 antag	CHRM5 agonist
COC(=O)c1oc2ccc(Br)cc2c1NC(=O)CCCN1C(=O)c2ccccc2C1=O	98	–	–	–	29	–
O=C(C[C@H]1C[C@@H]2c3cc(NC(=O)Nc4ccccc4F)ccc3O[C@@H]2[C@H](CO)O1)NCc1ccccn1	–	–	–	–	–	–
CNc1ccc(Br)cc(C(=O)/C=C/c2ccc(Cl)cc2Cl)c1=O	44	–	–	–	–	–
S=C1NCCN1CC1CCN(CCC23CC4CC(CC(C4)C2)C3)CC1	58	–	–	–	–	–
COc1ccccc1OCC(=O)Nc1ccc(CSc2ccccc2)cc1C	–	–	–	49.1	–	–
CCOC(=O)[C@]12CCC=C1N(Cc1cccc3ccccc13)C(=O)[C@H](CC(=O)N1CCN(C(=O)C3CC3)CC1)C2	–	–	–	–	–	–
CC(Oc1ccc(Cl)cc1Cl)C(=O)NNC(=O)c1ccncc1 (stereo not given)	–	–	–	–	–	–
CN(C)c1ccc(-c2ccnc3c2CC(C)(C(=O)NCC2CC2)O3)cc1 (stereo not given)	–	–	–	–	–	–
O=C(Nc1c(C(=O)C2CC2)oc2ccccc12)c1ccc(Cl)cc1	–	–	25.6	–	–	–
OC[C@@H]1CN(Cc2ccccc2)C[C@H](n2cnc3c(N4CCOCC4)ncnc32)O1	–	–	–	–	–	–
CCCc1cn(CC(C)n2c(=O)c3ccccc3n2Cc2cc(C(C)C)no2)nn1 (stereo not given)	–	–	–	–	–	–
COc1ccc(CCNC(=O)CCN2C(=O)[C@@H]3Cc4ccccc4CN3C2=O)cc1	–	–	–	–	–	–
CC1(C(=O)NCc2cccs2)CCN1CCc1ccccc1 (stereo not given)	–	–	–	–	–	–
CCC(c1nnnn1-c1ccc2c(c1)OCCO2)N1CCN(Cc2c(F)cccc2Cl)CC1 (stereo not given)	–	–	–	–	–	–
CN1CCN(C2CN(CCc3ccccc3)S(=O)(=O)C2)CC1 (stereo not given)	–	–	–	–	–	–
CC(Cc1cccs1)NC(=O)Nc1ccc([N+](=O)[O-])cc1 (stereo not given)	–	–	–	–	30	–
COCCCNC(=O)/C(C#N)=C/c1c(N2CCN(c3ccc(OC)cc3)CC2)nc2c(C)cccn2c1=O	–	–	–	–	31	–
O=C1[C@@H]2Cc3c([nH]c4ccccc34)CN2C(=O)CN1CCCO	–	–	–	–	–	–
CC(Oc1ccc2c3c(c(=O)oc2c1)CCC3)C(=O)NCc1cccnc1 (stereo not given)	–	–	18.8	–	–	–
Cn1c(NCCOc2ccccc2Cl)nc2cc(-c3ccc(F)cc3)sc2c1=O	–	–	–	–	–	–
Cc1cccc(C)c1OCCCCN1CCNCC1	–	–	–	–	–	–
COc1ccccc1CCNC(=O)C(=O)c1cn(CC(=O)N2CCCC2)c2ccccc12	–	–	–	–	–	–
NCCCCCc1nnc(SCc2cccc(Cl)c2)o1	85	–	–	–	80	–
CCN(CC)CCN1C(=O)c2ccccc2NC1c1ccc(F)cc1 (stereo not given)	–	–	–	–	–	–
COc1ccc(NC(=O)C(c2cc3ccccc3o2)n2c(=O)c(-c3cc4ccccc4[nH]3)nc3ccccc32)cc1 (stereo not given)	–	–	–	–	–	–
SMILES	M4 antag	M4 ag	M4 PAM	CHRM5 PAM	M5 antag	CHRM5 agonist
CC1=CC(C)(C)N(C(=O)CNC2CCCCC2)c2cc(C)ccc21	47	–	–	–	40	–
c1ccc(CN2OCC3Cn4c(nc5ccccc54)C32)cc1 (stereo not given)	–	–	–	–	–	–
O=C1c2ccccc2C(Nc2cccnc2)N1Cc1ccccc1 (stereo not given)	29	–	–	–	–	–
CC(=O)c1cccc(-c2ccnc3c2CC(C(=O)Nc2ccc(F)c(Cl)c2)O3)c1 (stereo not given)	–	–	–	–	–	–
O=C1c2ccccc2C(=O)N1CCC1=CCCCC1	–	–	–	19	–	–
Cc1ccc2nc(C(C)(C)C)c(Cc3cccc(F)c3)n2c1	–	–	–	–	–	–
CN1CCC(C2(O)c3ccccc3CCc3ccccc32)CC1	52	–	–	–	37	–
Cc1cc(C)nc(NS(=O)(=O)c2ccc(NC(=O)C(C)C)cc2)n1	62	–	–	–	–	–
O=C(NCc1ccc(F)cc1)C1CCCN(S(=O)(=O)c2cccc3nonc23)C1 (stereo not given)	–	–	–	20.2	–	–
O=S(=O)([O-])CCC[N+]1(CC#Cc2ccccc2)CCCCC1	–	–	–	–	–	–
COc1cccc(-c2cnc3c(NC(C)=O)cc(-c4cccc(C(=O)NCCO)c4)cn23)c1	–	–	–	–	–	–
CC(O)CN(C)CC/C=C1/c2ccccc2CSc2ccccc21 (stereo not given)	–	–	–	–	–	–
CCc1ccc(Nc2n[n+](-c3ccccc3)c(-c3c(Cl)cccc3Cl)s2)cc1	–	43	–	–	70	49
COc1cc(/C=N/N2C(=O)C3C4c5ccccc5C(c5ccccc54)C3C2=O)ccc1O (stereo not given)	–	–	–	33	–	–
O=C1Nc2ccc(Cl)cc2C(C#CC2CC2)(C(F)(F)F)O1 (stereo not given)	32	–	–	–	–	–
Cc1ccc(C(O)c2ncc(-c3ccccc3Cl)[nH]2)cc1F (stereo not given)	–	–	–	–	–	–
CNc1nc(NCc2cccc(OC)c2)c2sccc2n1	–	–	–	–	–	–
COCc1cc(C)c2c(N)c(C#N)sc2n1	–	–	33.7	–	–	–
Cc1cc(C)cc(-n2c(=O)c3sccc3n(CC(=O)NCc3ccco3)c2=O)c1	–	–	–	22	–	–

Screening results as filed in PubChem.
